{"data": "Published values of several laboratories", "target": "Mitogen-activated protein kinase kinase kinase kinase 4 (MAP4K4, Homo sapiens, UniProt O95819)", "note": "Each line is one published result; the experiments were not run side by side."}
{"SMILES": "C=CC(=O)N1CCC([C@@H]2CCNc3c(C(N)=O)c(-c4ccc(Oc5ccccc5)cc4)nn32)CC1", "observed": "enzyme activity", "mode": "inhibitor", "tested at": "1 µM", "quantity": "inhibition", "value": "23%"}
{"SMILES": "COc1ccc2[nH]c3c4[nH]c5ccc(OC)cc5c4c4c(c3c2c1)C(=O)NC4=O", "observed": "binding", "method": "competition with immobilised ligand", "tested at": "1 µM", "quantity": "remaining binding", "value": "2.7%"}
{"SMILES": "C=CC(=O)N1CCC[C@@H](n2nc(-c3ccc(Oc4ccccc4)cc3)c3c(N)ncnc32)C1", "observed": "enzyme activity", "mode": "inhibitor", "tested at": "1 µM", "quantity": "inhibition", "value": "4%"}
{"SMILES": "C1=C/COCc2cc(ccc2OCCN2CCCC2)Nc2nccc(n2)-c2cccc(c2)COC/1", "observed": "binding", "tested at": "0.1 µM", "quantity": "remaining binding", "value": "55%"}
{"SMILES": "Cc1cc(O)c(-c2ccc([C@@H](C)CN(C)C)cc2)c2c1[nH]c(=O)c1sccc12", "observed": "enzyme activity", "mode": "inhibitor", "tested at": "0.1 µM", "quantity": "inhibition", "value": "-4%"}
{"SMILES": "C#Cc1cc(-c2cc(Nc3nc(N[C@@H](C)c4ccc(F)cn4)ncc3Cl)n[nH]2)ccc1C=O", "observed": "enzyme activity", "mode": "inhibitor", "tested at": "0.2 µM", "quantity": "inhibition", "value": "11.9%"}
{"SMILES": "CC(C)S(=O)(=O)c1ccc2nccc(Nc3ccc4sc(C5CCCC5)nc4c3)c2c1", "observed": "enzyme activity", "mode": "inhibitor", "tested at": "1 µM", "quantity": "activity vs control", "value": "110%"}
{"SMILES": "C[C@H]1CC[C@H](n2c3cnccc3c3cnc(Nc4ccc5c(n4)CCN(C(=O)CO)C5)nc32)CC1", "observed": "binding", "method": "competition with immobilised ligand", "tested at": "1 µM", "quantity": "remaining binding", "value": "100%"}
{"SMILES": "COc1ccc2oc(-c3ccc4nc(N)oc4c3)c/c(=N\\c3ccccc3NC(=O)CCN)c2c1", "observed": "binding", "tested at": "1 µM", "quantity": "remaining binding", "value": "96%"}
{"SMILES": "CCCCC(=O)Nc1ccc(-c2ccc3ncn(CCC)c(=O)c3c2)cn1", "observed": "binding", "method": "competition with immobilised ligand", "tested at": "0.5 µM", "quantity": "remaining binding", "value": "100%"}
